Calls of active or inactive are those of the source. The rule behind the calls is not given here.
Legend:
[1] = Permeability across human Caco2 cells; assay type: ADME, cell-based; conditions: Caco-2, read-out: permeability
Summary of the method: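 Permeation is measured across a Caco2 cell monolayer and reported in 10⁻⁷ cm·s⁻¹.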

Rattus norvegicus [2] = experiment: Ex vivo inhibition of platelet aggregation in Sprague-Dawley rat at 10 mg/kg, po after 2 hrs; assay type: functional; conditions: for inhibition in vivo at 10 mg/kg: Rattus norvegicus, Sprague-Dawley, po, 2 h
Summary of the method: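 Male Sprague−Dawley rats (250−300 g), 6 per batch, are dosed by stomach tube at 10 mL/kg of a 1 mg/mL solution in 5% glucose water containing 5% Cremophor and 3% glycofurol. At 2 h, aortic blood is drawn into 3.8% citrate (1:9) under pentobarbital. PRP is prepared at 300g for 5 min. ADP aggregation is read as the 6-min absorbance AUC and expressed as % inhibition.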

[3] = Metabolic stability in human liver microsomes assessed as compound metabolism after 20 mins incubation in presence of 1 mM NADPH; assay type: ADME; conditions: liver microsomes, read-out: Drug metabolism
Summary of the method: (§1)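 Hepatic microsomal fractions are incubated with compound for 20 min with 1 mM NADPH. Result is reported as % metabolized, i.e. 100 minus % unchanged compound.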

P2Y purinoceptor 12 = P2Y purinoceptor 12 (Homo sapiens, UniProt Q9H244); experiment: Displacement of [33P]2MeS-ADP from P2Y12 receptor (unknown origin) transfected in CHO cells after 30 mins by scintillation counting analysis; assay type: cell-based
Summary of the method: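 P2Y12-expressing CHO cells (35 × 10³/sample) in PBS with 1 mM EDTA and 0.2% BSA are exposed to compound for 30 min. [³³P]2-MeS-ADP (0.16 nM) is then added for 15 min at 20 °C, in triplicate. Filtration separates free from bound ligand, followed by scintillation counting. Nonspecific binding uses 1 mM unlabeled ADP. IC50 comes from a four-parameter logistic fit with asymptotes fixed at 0 and 100. n = 2.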

[4] = Metabolic stability in rat liver microsomes assessed as compound metabolism after 20 mins incubation in presence of 1 mM NADPH; assay type: ADME; conditions: liver microsomes, read-out: Drug metabolism; summary of the method: as §1
Salmonella typhimurium [5] = experiment: Mutagenicity in Salmonella typhimurium by Ames II test in absence of liver S9 fraction; assay type: toxicity, organism-based; conditions: salmonella enterica subsp. enterica serovar typhimurium
Salmonella typhimurium [6] = experiment: Mutagenicity in Salmonella typhimurium by Ames II test in presence of liver S9 fraction; assay type: toxicity, organism-based; conditions: salmonella enterica subsp. enterica serovar typhimurium
Rattus norvegicus [7] = experiment: Ex vivo inhibition of platelet aggregation in Sprague-Dawley rat at 10 mg/kg, po after 6 hrs; assay type: functional; conditions: for inhibition in vivo at 10 mg/kg: Rattus norvegicus, Sprague-Dawley, po, 6 h
Summary of the method: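 Time-course study in Sprague−Dawley rats after a 10 mg/kg oral dose in glucose/Cremophor/glycofurol vehicle. Aortic citrated blood is sampled at intervals over the hours after dosing. PRP is prepared at 300g for 5 min. ADP-induced aggregation is measured as the 6-min absorbance AUC and reported as % inhibition.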

Rattus norvegicus [8] = experiment: Ex vivo inhibition of platelet aggregation in po dosed Sprague-Dawley rat after 2 hrs; assay type: functional
Summary of the method: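 Oral gavage in male Sprague−Dawley rats (250−300 g, 6 per batch), vehicle 5% glucose water with 5% Cremophor and 3% glycofurol. Blood is collected 2 h after dosing from the abdominal aorta into 3.8% citrate under pentobarbital. PRP is prepared at 300g for 5 min. ADP-induced aggregation is quantified as the 6-min absorbance AUC, given as % inhibition.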

P2Y purinoceptor 12, sequence (Q9H244 whole entry): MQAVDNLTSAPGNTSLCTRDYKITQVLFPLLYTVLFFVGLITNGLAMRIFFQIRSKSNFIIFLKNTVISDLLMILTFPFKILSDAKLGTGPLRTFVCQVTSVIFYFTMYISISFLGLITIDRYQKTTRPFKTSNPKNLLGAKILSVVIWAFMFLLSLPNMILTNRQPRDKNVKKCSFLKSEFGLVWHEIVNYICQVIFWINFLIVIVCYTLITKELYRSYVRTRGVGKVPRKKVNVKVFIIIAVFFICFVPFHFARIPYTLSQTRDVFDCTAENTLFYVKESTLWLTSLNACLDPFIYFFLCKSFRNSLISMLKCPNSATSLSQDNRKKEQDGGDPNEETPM

Row | SMILES | Papp [1] | metabolised at 20 min [3] | IC50 (P2Y purinoceptor 12) | metabolised at 20 min [4] | Activity (Salmonella typhimurium [5]) | Activity (Salmonella typhimurium [6]) | further results
1 | CCCC(=O)c1cnn(-c2ccc(NC(=O)c3cn(CC(=O)N4CCN(C)CC4)c4cc(C)c(C)cc34)cc2)c1C.Cl | 5.9 ×10⁻⁶ cm/s | 50% | 39 nM | 52% | – | – | inhibition in vivo at 10 mg/kg (Rattus norvegicus [2]): 37%
2 | CCCC(=O)c1cnn([C@H]2CC[C@H](N)CC2)c1C | – | – | – | – | Non-toxic | – | –
3 | CCCC(=O)c1cnn(-c2ccc(NC(=O)c3cn(CC(=O)N4CCN(CCOC)CC4)c4ccc(C)cc34)cc2)c1C | 7.4 ×10⁻⁶ cm/s | 53% | 20 nM | 32% | – | – | –
4 | CCCC(=O)c1cnn(-c2ccc(NC(=O)c3cn(CC(=O)N4CCN(C(C)C)CC4)c4ccc(C)cc34)cc2)c1C | – | – | 82 nM | – | – | – | inhibition in vivo at 10 mg/kg (Rattus norvegicus [2]): 15%
5 | CCCC(=O)c1cnn(-c2ccc(N)cc2)c1C | – | – | – | – | Non-toxic | Toxic | –
6 | CCCC(=O)c1cnn(-c2ccc(N)c(C#N)c2)c1C | – | – | – | – | Non-toxic | Non-toxic | –
7 | CCCC(=O)c1cnn(-c2ccc(N)c(C(=O)O)c2)c1C | – | – | – | – | Non-toxic | Non-toxic | –
8 | CCCC(=O)c1cnn(-c2ccc3c(c2)OCCN3)c1C | – | – | – | – | Non-toxic | Non-toxic | –
9 | CCCC(=O)c1cnn(-c2ccc(NC(=O)c3cn(CC(=O)N4CCN5CCN(C)C(=O)C5C4)c4ccc(Cl)cc34)cc2)c1C (single isomer, unassigned; 103) | – | – | – | – | – | – | inhibition (Rattus norvegicus [7]): inactive
10 | CCCC(=O)c1cnn(-c2ccc(NC(=O)c3cn(CC(=O)N4CCN(C)CC4)c4cc(C)c(Cl)cc34)cc2)c1C | 3.6 ×10⁻⁶ cm/s | 36% | 34 nM | 23% | – | – | inhibition in vivo at 10 mg/kg (Rattus norvegicus [2]): 31%
11 | CCCC(=O)c1cnn(-c2ccc(N)nn2)c1C | – | – | – | – | Non-toxic | Non-toxic | –
12 | CCCC(=O)c1cnn(-c2ccc(N)c(C(=O)N(C)C)c2)c1C | – | – | – | – | Non-toxic | Toxic | –
13 | CCCC(=O)c1cnn(-c2ccc(NC(=O)c3cn(CC(=O)N4CCN(CC(=O)N(C)C)CC4)c4ccc(Cl)cc34)cc2)c1C | – | 28% | 11 nM | 7% | – | – | inhibition (Rattus norvegicus [2]): inactive
14 | CCCC(=O)c1cnn(-c2ccc(N)cn2)c1C | – | – | – | – | Non-toxic | Toxic | –
15 | CCCC(=O)c1cnn(-c2ccc(NC(=O)c3cn(CC(=O)N4CCN(C)CC4)c4ccc(C(F)(F)F)cc34)cc2)c1C | 0.9 ×10⁻⁶ cm/s | 15% | 50 nM | 14% | – | – | inhibition in vivo at 10 mg/kg (Rattus norvegicus [2]): 26%
16 | CCCC(=O)c1cnn(C2CCN(N)CC2)c1C | – | – | – | – | Non-toxic | Non-toxic | –
17 | CCCC(=O)c1cnn(-c2ccc(NC(=O)c3cn(CC(=O)N4CCN(CCO)CC4)c4ccc(C)cc34)cc2)c1C | 0.2 ×10⁻⁶ cm/s | 16% | 41 nM | 17% | – | – | –
18 | CCCC(=O)c1cnn(-c2ccc(NC(=O)c3cn(CC(=O)N4CCN(C)CC4)c4cc(C)c(Br)cc34)cc2)c1C | 2.8 ×10⁻⁶ cm/s | 34% | 48 nM | 20% | – | – | inhibition in vivo at 10 mg/kg (Rattus norvegicus [2]): 21%

Row | SMILES | Papp [1] | metabolised at 20 min [3] | IC50 (P2Y purinoceptor 12) | metabolised at 20 min [4] | Activity (Salmonella typhimurium [5]) | Activity (Salmonella typhimurium [6]) | further results
19 | CCCC(=O)c1cnn(-c2cnc(N)s2)c1C | – | – | – | – | Non-toxic | Toxic | –
20 | CCCC(=O)c1cnn(-c2ccc(NC(=O)c3cn(CC(=O)N4CCN(CCOC)CC4)c4ccc(Cl)cc34)cc2)c1C | 4.3 ×10⁻⁶ cm/s | 47% | 15 nM | 11% | – | – | inhibition in vivo at 10 mg/kg (Rattus norvegicus [2]): 68%; inhibition in vivo at 10 mg/kg (Rattus norvegicus [7]): 65%
21 | CCCSc1nc(N[C@@H]2C[C@H]2c2ccc(F)c(F)c2)c2nnn([C@@H]3C[C@H](OCCO)[C@@H](O)[C@H]3O)c2n1 [TICAGRELOR] | 7.5 ×10⁻⁶ cm/s | 20% | – | – | – | – | ED50 (Rattus norvegicus [8]): 1.59 mg/kg
22 | CCCC(=O)c1cnn(-c2ccc(NC(=O)c3cn(CC(=O)N4CCN(C)CC4)c4cc(F)c(Cl)cc34)cc2)c1C | 1.1 ×10⁻⁶ cm/s | 31% | 48 nM | 21% | – | – | inhibition (Rattus norvegicus [2]): inactive
23 | CCCC(=O)c1cnn(-c2cnc(N)cn2)c1C | – | – | – | – | Non-toxic | Non-toxic | –
24 | CCCC(=O)c1cnn(-c2ccc(O)cc2)c1C | – | – | – | – | Non-toxic | Non-toxic | –
25 | CCCC(=O)c1cnn(-c2ccc(NC(=O)c3cn(CC(=O)N4CCN(Cc5ccc(F)cc5)CC4)c4ccc(C)cc34)cc2)c1C | 1.7 ×10⁻⁶ cm/s | 63% | 12 nM | 27% | – | – | –
26 | CCCC(=O)c1cnn(-c2ccc(NC(=O)c3cn(CC(=O)N4CCN(CCO)CC4)c4ccc(Cl)cc34)cc2)c1C | – | 14% | 11 nM | 6% | – | – | inhibition in vivo at 10 mg/kg (Rattus norvegicus [2]): 22%
27 | CCCC(=O)c1cnn(-c2ccc(NC(=O)c3cn(CC(=O)N4CCN(CC(F)F)CC4)c4ccc(C)cc34)cc2)c1C | 9.3 ×10⁻⁶ cm/s | 64% | 19 nM | 27% | – | – | –
28 | CCCC(=O)c1cnn(-c2ccc(NC(=O)c3cn(CC(=O)N4CCN(Cc5cc(C)on5)CC4)c4ccc(Cl)cc34)cc2)c1C | 0.6 ×10⁻⁶ cm/s | 87% | 11 nM | 31% | – | – | inhibition in vivo at 10 mg/kg (Rattus norvegicus [2]): 72%; inhibition in vivo at 10 mg/kg (Rattus norvegicus [7]): 60%
29 | CCCC(=O)c1cnn(-c2ccc(N)c(C(N)=O)c2)c1C | – | – | – | – | Non-toxic | Non-toxic | –
30 | CCCC(=O)c1cnn(-c2ccc(NC(=O)c3cn(CC(=O)N4CCN(C)C(C)C4)c4ccc(C)cc34)cc2)c1C (stereo not given) | 5.5 ×10⁻⁶ cm/s | 65% | 27 nM | 45% | – | – | –
31 | CC(=O)Oc1cc2c(s1)CCN(C(C(=O)C1CC1)c1ccccc1F)C2 (stereo not given) | – | – | – | – | – | – | ED50 (Rattus norvegicus [8]): 0.46 mg/kg
32 | CCCC(=O)c1cnn(-c2ccc(NC(=O)c3cn(CC(=O)N4CCN(CCF)CC4)c4ccc(C)cc34)cc2)c1C | 8.2 ×10⁻⁶ cm/s | 62% | 19 nM | 36% | – | – | –
33 | CCCC(=O)c1cnn(-c2ccc(NC(=O)c3cn(CC(=O)O)c4ccc(C)cc34)cc2)c1C | – | 5% | 0.9 nM | 1% | – | – | –
34 | CCCC(=O)c1cnn(-c2ccc(N)nc2)c1C | – | – | – | – | Non-toxic | Non-toxic | –
35 | Cc1c(C(=O)CCC(F)(F)F)cnn1-c1ccc(NC(=O)c2cn(CC(=O)N3CCN(C)CC3)c3ccc(Cl)cc23)cc1 | – | 6% | 574 nM | 3% | – | – | –
36 | COC(=O)[C@H](c1ccccc1Cl)N1CCc2sccc2C1 [CLOPIDOGREL] | – | – | – | – | – | – | ED50 (Rattus norvegicus [8]): 2.6 mg/kg

— ChEMBL document CHEMBL3352233, “N-[6-(4-butanoyl-5-methyl-1H-pyrazol-1-yl)pyridazin-3-yl]-5-chloro-1-[2-(4-methylpiperazin-1-yl)-2-oxoethyl]-1H-indole-3-carboxamide (SAR216471), a novel intravenous and oral, reversible, and directly acting P2Y12 antagonist” (J Med Chem, 2014)
